Assay outcomes (PubChem BioAssay)
Most compounds without a hit are left out; they make up all but 1.5% or so of the library.
GSIS activator = primary screen for activators of insulin secretion dependent on glucose, INS-1E cells, GLuc reporter luminescence | activation, % at 16.6 µM | 0.61% of 370,000 active | INS-1E GLuc reporter insulin secretion, 2-3 h | AID 743287;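 active = lowest replicate activation of at least 40%, so every replicate reaches that level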;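 note: 0% = median of neutral control wells and 100% = median of IBMX positive control wells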
S100A4 inh HTS = inhibitors of human S100A4 binding to myosin IIA peptide; P26447; S100A4/TAMRA-MyoIIA peptide fluorescence polarization; inhibition, % at 10.7 µM; 0.14% of 360,000 active;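 active = mean inhibition of at least 70% across replicates, with every replicate also reaching that level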
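System – human S100A4 monomer protein, biochemical binding assay · Buffer or medium – Calcium-containing HEPES buffer, pH 7.2 · Timing – 5 min between mix addition and reading · Also added – TAMRA-labelled myosin IIA heavy-chain peptide probe, 5 nM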
MLL AF4-AF9 inh = MLL-AF4/AF9 protein interaction inhibition. P42568. 0.47% of 350,000 active. AlphaScreen, biotin-AF4 peptide binding to FLAG-AF9. AID 651704. inhibition, % at 10 µM;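 active = every replicate reaching a set inhibition limit, whatever the replicate mean, cut at about 25% in these data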;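 note: 0% = plate neutral control median and 100% = total signal loss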
ERAP1 HTS inh = blocks human ERAP1 aminopeptidase activity | inhibition, % at 10.7 µM | AID 652197 | 0.15% of 340,000 active | Q9NZ08 | recombinant ERAP1, Leu-AMC fluorescence, 60 min;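 active = mean replicate inhibition of at least 30%, or all replicates individually reaching that 30% level; inactive = mean below 30% and not every replicate reaching it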;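 note: 0% = neutral control wells and 100% = L-leucinethiol positive control wells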
RAD52 inh = blocks human RAD52 DNA annealing | P43351 | 0.46% of 360,000 active | recombinant RAD52 DNA annealing, FRET fluorescence | inhibition, % at 18.7 µM;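 active = every replicate showing at least 50% inhibition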
Target sequence (P43351 whole entry, looked up): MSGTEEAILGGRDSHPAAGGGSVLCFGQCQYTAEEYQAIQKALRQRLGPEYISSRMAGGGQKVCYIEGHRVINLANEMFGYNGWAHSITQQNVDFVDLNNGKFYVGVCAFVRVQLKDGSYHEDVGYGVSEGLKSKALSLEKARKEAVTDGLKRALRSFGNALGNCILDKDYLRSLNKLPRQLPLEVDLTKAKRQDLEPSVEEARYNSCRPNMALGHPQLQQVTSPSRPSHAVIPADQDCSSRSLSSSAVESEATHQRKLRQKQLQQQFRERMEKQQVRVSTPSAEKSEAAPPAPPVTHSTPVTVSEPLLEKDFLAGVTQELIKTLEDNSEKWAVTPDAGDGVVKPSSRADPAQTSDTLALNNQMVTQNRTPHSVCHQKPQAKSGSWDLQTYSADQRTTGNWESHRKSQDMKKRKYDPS
An asterisk follows results filed as active; · = no result given.

SMILES	GSIS activator	S100A4 inh HTS	MLL AF4-AF9 inh	ERAP1 HTS inh	RAD52 inh
O=C(O)c1ccccc1NC(c1ccccc1)c1ccc2cccnc2c1O (stereo not given)	·	2	12	-2	-3
CNC[C@@H]1Oc2ccccc2C(=O)N(C)C[C@H]1C	5	·	·	·	·
Cc1ccc(-c2cnc3c(c2)C(=O)N([C@@H](C)CO)C[C@@H](C)[C@H](CN(C)CC2CCCCC2)O3)cc1	14	17	3	-3	5
COc1cccc(-c2ccc(C3[C@@H]4CN(C(=O)c5cnccn5)C[C@H]3N4)cc2)c1 (stereo not given in full)	-7	21	-1	5	-8
Cn1nnnc1Sc1ncnc2scc(-c3ccccc3)c12	45*	-7	·	7	-14
COc1ccc(NC(=O)N(C)C[C@H]2Oc3ccc(NC(=O)CCN4CCOCC4)cc3CC(=O)N([C@H](C)CO)C[C@@H]2C)cc1	15	7	-2	2	-12
CCOc1cc(C(=O)OCC(=O)Nc2cc(C)on2)cc(OCC)c1OCC	76*	·	·	·	·
Cn1c(NCCN2CCCC2)nc2cc(-c3cccc(C(F)(F)F)c3)sc2c1=O	4	-5	·	1	40
CCC(=O)N[C@H]1CC[C@@H](CCn2cc(CN(C)C)nn2)O[C@@H]1CO	-1	1	0	0	-4
COCCN(CC(=O)Nc1cccc(C)c1C)C(=O)CN1C(=O)NC2(CCCCC2)C1=O	-2	-4	-2	45*	-10
CC(Nc1ccc(F)cc1)=[N+](C)CCNS(=O)(=O)c1ccc(Cl)cc1	26	0	-10	39*	-3
O=C(c1cc(COc2cccc3cccnc23)on1)N1CCC[C@H]1CO	8	-11	41*	-6	-3
CN1C(=O)c2cc(NC(=O)c3ccc(F)cc3)ccc2OC[C@@H]2O[C@H](CC(=O)NC3CCC3)CC[C@@H]21	2	2	0	-1	13
C[C@@H]1CN([C@H](C)CO)C(=O)c2cc(N(C)C)ccc2O[C@@H]1CN(C)Cc1ccc(Cl)c(Cl)c1	-25	-31	28*	1	16
C[C@@H]1CN(C)C(=O)Cc2cc(N)ccc2O[C@@H]1CN(C)S(C)(=O)=O	-6	·	·	·	·
CCC(=O)N1CCN(c2nnc(-c3ccccc3)c3ccccc23)CC1	24	-4	-1	2	2
CC(=O)c1ccc(NC(=O)COC(=O)c2ccccc2Sc2ccccc2C#N)cc1	-2	-4	-1	-1	-15
CCNC(=O)C[C@@H]1CC[C@@H](NS(=O)(=O)c2ccc(F)cc2)[C@H](CO)O1	-2	96*	0	-1	0
COc1ccccc1-c1ccc(C2[C@@H]3CN(S(=O)(=O)c4ccccc4C)C[C@H]2N3)cc1 (stereo not given in full)	-29	-5	1	-6	51*
Cc1ncc(CSc2ccc(Cl)cc2)c(CO)c1O	-1	5	-1	2	-6
COc1ccc(/C=N/NS(=O)(=O)c2ccccc2)cc1OC	71*	0	-4	-1	-1
C[C@H]1CN([C@@H](C)CO)C(=O)c2cc(-c3cccc(C#N)c3)cnc2O[C@@H]1CN(C)Cc1cccnc1	0	128*	-8	2	4
COc1ccc(/C=C2\SC(=S)N(CCCC(=O)N3CCN(C)CC3)C2=O)cc1	-8	0	21	12	19
C[C@@H]1CN(C)C(=O)c2cccnc2O[C@@H]1CN(C)C	10	·	·	·	·
CCc1nc2ccc(C(=O)NC3CCN(C)CC3)cn2c1N(C)CCC(C)C	11	3	4	-9	-2
SMILES	GSIS activator	S100A4 inh HTS	MLL AF4-AF9 inh	ERAP1 HTS inh	RAD52 inh
COc1ccc2c3c(n(C)c2c1)[C@@H](CO)N(C)CC31CCN(S(C)(=O)=O)CC1	10	·	·	·	·
C#CCn1c(=NC(=O)c2ccc(Cl)s2)sc2cccc(OC)c21	-5	2	-4	30*	-8
CN1CCCCC(NC(=O)c2ccccc2)C1=O (stereo not given)	117*	1	·	-3	0
CCc1cc2c(COC(=O)c3cccc(NS(C)(=O)=O)c3)cc(=O)oc2cc1O	65*	-7	-2	2	16
CCC(C)c1ccccc1OCCn1ccnc1 (stereo not given)	48*	·	·	·	·
CC(=O)c1cccc(Nc2ncnc3ccc(Br)cc23)c1	49*	-3	-1	0	-13
C[C@@H]1CCCCO[C@@H](CN(C)Cc2ccc(C(F)(F)F)cc2)[C@H](C)CN([C@@H](C)CO)C(=O)c2cc(NS(=O)(=O)c3ccc(Cl)cc3)ccc2O1	-13	4	0	0	-1
